Reference: ChEMBL document CHEMBL1141052, “Boro-norleucine as a P1 residue for the design of selective and potent DPP7 inhibitors” (Bioorg Med Chem Lett, 2005)

What was measured:
[1] = target: T1, Dipeptidyl peptidase 4 (Homo sapiens, UniProt P27487); experiment: Inhibitory concentration against human dipeptidylpeptidase 4
Target sequence in this assay (P27487 whole entry): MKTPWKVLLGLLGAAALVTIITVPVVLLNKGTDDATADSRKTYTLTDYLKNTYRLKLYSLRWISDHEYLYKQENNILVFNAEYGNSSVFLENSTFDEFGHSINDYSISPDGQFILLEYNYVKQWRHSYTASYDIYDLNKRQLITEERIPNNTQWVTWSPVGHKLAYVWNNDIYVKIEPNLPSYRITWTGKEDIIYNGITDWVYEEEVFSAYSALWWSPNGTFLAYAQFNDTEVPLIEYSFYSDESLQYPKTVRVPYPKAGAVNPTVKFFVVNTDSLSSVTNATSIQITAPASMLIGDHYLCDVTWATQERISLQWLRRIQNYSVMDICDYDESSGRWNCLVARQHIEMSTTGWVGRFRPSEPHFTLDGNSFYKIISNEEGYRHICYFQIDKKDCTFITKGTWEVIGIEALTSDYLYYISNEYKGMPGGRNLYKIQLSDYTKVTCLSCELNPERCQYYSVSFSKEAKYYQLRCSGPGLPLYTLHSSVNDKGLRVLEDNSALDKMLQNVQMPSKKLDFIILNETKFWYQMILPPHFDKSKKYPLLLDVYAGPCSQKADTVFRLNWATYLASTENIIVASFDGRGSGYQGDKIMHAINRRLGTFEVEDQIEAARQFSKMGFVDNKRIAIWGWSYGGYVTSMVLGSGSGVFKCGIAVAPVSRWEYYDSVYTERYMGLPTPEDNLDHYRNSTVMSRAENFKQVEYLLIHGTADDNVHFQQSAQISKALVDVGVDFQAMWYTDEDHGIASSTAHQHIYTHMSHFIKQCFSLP

[2] = target: Dipeptidyl peptidase 2 (Homo sapiens, UniProt Q9UHL4); experiment: Inhibitory concentration against human dipeptidylpeptidase 7
[3] = target: T2, Prolyl endopeptidase FAP (Homo sapiens, UniProt Q12884); experiment: Inhibitory concentration against human fibroblast activation protein alpha; ni = no inhibition at 33 uM concentration
T2 sequence (Q12884 whole entry): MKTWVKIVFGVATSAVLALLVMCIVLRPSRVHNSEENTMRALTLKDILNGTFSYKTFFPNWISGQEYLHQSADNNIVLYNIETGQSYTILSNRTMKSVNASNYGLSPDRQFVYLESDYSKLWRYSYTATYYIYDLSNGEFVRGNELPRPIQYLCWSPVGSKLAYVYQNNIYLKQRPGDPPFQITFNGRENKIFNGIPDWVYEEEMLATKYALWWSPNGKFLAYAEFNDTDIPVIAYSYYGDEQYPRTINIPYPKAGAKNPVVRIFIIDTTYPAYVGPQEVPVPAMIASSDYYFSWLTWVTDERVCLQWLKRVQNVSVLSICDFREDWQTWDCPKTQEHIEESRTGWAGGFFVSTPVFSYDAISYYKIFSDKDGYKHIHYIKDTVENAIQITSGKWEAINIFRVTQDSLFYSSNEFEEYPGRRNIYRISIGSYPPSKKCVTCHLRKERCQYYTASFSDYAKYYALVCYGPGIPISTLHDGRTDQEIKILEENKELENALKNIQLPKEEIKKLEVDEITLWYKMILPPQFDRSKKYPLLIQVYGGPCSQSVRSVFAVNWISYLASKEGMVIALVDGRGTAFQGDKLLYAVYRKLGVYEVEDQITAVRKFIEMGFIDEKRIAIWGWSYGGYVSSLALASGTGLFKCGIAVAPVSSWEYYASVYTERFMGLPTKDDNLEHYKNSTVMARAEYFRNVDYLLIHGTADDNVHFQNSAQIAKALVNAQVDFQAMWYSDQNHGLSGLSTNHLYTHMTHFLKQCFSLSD

[4] = target: T1, Dipeptidyl peptidase 4
Target sequence in this assay (P27487 whole entry): as the sequence (P27487 whole entry) above

[5] = target: T1, Dipeptidyl peptidase 4; experiment: Percent inhibition against human dipeptidylpeptidase 4 at 33 uM concentration
Target sequence in this assay (P27487 whole entry, looked up): as the sequence (P27487 whole entry) above

[6] = target: Dipeptidyl peptidase 8 (Homo sapiens, UniProt Q6V1X1); experiment: Inhibitory concentration against human dipeptidylpeptidase 8 using FP-TAMRA incubated for 30 min; ni = no inhibition at 20 uM concentration
Method in brief: (§1)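 DPP8 and DPP9 from MDA-MB-435 cell lysate. Compounds dissolved in 50% DMSO/50 mM glycine buffer pH 2.5 (final DMSO 1% v/v), serially diluted into lysate, FP-TAMRA activity-based probe labeling, 30 min, quenched with loading buffer. Labeled enzyme resolved by SDS–PAGE, TAMRA fluorescence read by flatbed gel scanner. Duplicates; activity as % of enzyme-alone control, IC50 from Hill fit.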

[7] = target: T3, Dipeptidyl peptidase 9 (Homo sapiens, UniProt Q86TI2); experiment: Inhibitory concentration against human dipeptidylpeptidase 9 using FP-TAMRA incubated for 30 min; ni = no inhibition at 20 uM concentration; method in brief: as §1
Target sequence in this assay (Q86TI2 whole entry): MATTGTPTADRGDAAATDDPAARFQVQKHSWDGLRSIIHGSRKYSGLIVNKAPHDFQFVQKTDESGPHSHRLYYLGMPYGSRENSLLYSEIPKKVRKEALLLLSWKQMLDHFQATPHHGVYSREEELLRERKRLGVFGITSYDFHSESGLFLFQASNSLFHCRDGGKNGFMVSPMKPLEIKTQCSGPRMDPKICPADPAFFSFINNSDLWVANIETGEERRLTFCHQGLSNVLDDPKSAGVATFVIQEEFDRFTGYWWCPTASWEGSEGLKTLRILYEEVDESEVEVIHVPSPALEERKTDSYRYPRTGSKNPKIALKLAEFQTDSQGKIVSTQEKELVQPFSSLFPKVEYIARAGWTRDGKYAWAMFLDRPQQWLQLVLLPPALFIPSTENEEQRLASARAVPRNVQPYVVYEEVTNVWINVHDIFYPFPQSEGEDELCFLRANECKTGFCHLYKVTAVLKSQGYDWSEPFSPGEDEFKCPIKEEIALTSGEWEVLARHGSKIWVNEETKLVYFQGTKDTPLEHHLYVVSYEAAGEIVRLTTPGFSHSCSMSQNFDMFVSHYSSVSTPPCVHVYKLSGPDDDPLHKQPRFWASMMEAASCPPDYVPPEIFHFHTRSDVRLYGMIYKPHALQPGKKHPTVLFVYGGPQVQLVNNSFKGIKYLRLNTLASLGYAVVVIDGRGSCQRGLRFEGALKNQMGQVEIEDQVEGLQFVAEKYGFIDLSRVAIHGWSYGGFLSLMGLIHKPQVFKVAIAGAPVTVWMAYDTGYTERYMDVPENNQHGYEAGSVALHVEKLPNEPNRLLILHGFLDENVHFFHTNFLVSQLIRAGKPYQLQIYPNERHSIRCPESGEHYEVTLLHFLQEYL

[8] = target: T3, Dipeptidyl peptidase 9; experiment: Percentage inhibition against human dipeptidylpeptidase 9 using FP-TAMRA incubated for 30 min at 20 uM concentration; method in brief: as §1
Target sequence in this assay (Q86TI2 2-863 limits assumed): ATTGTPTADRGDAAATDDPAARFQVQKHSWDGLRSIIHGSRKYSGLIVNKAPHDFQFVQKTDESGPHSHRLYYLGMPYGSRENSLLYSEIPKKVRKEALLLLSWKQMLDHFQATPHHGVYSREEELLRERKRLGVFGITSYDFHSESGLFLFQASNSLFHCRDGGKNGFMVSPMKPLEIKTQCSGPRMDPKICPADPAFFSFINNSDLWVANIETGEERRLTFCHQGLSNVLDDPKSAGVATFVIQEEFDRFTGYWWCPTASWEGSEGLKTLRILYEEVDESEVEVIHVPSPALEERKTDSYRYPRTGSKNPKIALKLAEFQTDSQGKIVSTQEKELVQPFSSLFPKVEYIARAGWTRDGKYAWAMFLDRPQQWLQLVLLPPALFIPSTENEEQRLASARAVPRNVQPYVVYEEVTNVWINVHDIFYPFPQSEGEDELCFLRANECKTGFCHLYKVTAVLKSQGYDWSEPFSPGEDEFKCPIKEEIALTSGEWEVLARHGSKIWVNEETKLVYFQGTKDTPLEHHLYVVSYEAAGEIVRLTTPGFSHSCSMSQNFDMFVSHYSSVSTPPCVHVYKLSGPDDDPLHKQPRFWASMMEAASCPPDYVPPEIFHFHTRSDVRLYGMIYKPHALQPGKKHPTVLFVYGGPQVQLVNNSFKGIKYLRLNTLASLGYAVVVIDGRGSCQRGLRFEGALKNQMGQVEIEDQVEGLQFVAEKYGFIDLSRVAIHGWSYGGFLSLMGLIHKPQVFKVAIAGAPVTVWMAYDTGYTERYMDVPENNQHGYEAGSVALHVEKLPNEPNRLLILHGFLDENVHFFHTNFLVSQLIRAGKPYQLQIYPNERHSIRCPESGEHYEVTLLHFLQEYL

Sequence of Dipeptidyl peptidase 8 (Q6V1X1 whole entry): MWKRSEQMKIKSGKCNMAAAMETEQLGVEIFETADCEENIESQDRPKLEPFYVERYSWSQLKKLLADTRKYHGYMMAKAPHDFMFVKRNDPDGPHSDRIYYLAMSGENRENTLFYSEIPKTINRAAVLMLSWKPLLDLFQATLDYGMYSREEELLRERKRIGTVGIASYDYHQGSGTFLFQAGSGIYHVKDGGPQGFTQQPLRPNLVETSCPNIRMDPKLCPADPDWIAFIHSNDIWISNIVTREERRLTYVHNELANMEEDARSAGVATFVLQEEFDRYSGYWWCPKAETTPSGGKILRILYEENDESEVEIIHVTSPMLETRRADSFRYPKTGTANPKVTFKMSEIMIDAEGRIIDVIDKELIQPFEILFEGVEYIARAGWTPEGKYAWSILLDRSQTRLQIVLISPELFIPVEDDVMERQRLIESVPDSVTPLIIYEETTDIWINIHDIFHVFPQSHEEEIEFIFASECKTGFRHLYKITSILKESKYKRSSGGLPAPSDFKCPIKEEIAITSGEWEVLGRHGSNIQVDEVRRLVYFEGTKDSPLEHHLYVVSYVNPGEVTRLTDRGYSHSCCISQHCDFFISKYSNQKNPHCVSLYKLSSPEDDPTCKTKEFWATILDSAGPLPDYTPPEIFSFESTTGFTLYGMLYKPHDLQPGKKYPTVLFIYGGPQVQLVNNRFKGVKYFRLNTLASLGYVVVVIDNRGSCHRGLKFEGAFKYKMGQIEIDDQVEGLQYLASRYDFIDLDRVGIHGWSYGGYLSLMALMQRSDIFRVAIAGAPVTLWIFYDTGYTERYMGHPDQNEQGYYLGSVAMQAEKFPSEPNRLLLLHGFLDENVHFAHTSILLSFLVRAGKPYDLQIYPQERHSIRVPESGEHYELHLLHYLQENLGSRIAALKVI

Structure (SMILES) | IC50 [1] | IC50 [2] | IC50 [3] | IC50 [4] | inhibition [5] | IC50 [6] | IC50 [7] | inhibition [8]
CCCC[C@H](N)C(=O)N1CCC[C@@H]1B(O)O | 4.5 nM | 2 nM |  |  |  |  |  | 
CCCC[C@@H](NC(=O)[C@@H](N)CCCCN)B(O)O |  | 3.7 nM | No inhibition | Not Active |  |  |  | 
CCCC[C@@H](NC(=O)[C@@H](N)CCC)B(O)O | 810 nM | 71 nM | No inhibition |  |  |  |  | 
CCCC[C@@H](NC(=O)[C@@H](N)CCN)B(O)O |  | 0.48 nM | No inhibition |  | 40% |  |  | 
CCCCCNC(=O)[C@@H](N)CCCC |  | 5500 nM | No inhibition |  | 35% | No inhibition | No inhibition | 
CC(C)[C@H](N)C(=O)N[C@@H](C)B(O)O |  | 160 nM |  |  |  |  |  | 
CCCC[C@@H](NC(=O)[C@H](C)N)B(O)O |  | 220 nM | No inhibition | Not Active |  |  |  | 40%
CCCC[C@@H](NC(=O)[C@@H](N)CN)B(O)O | 2000 nM | 8.2 nM | No inhibition |  |  | No inhibition |  | 
CCCC[C@@H](NC(=O)[C@@H](N)C(C)C)B(O)O | 17000 nM | 40 nM | No inhibition |  |  |  |  | 
CCCC[C@@H](NC(=O)[C@@H](N)CCCC)B(O)O | 370 nM | 18 nM | No inhibition |  |  |  |  | 
CCCCCNC(=O)[C@@H](N)CCN |  | 2600 nM | No inhibition | Not Active |  | No inhibition | No inhibition | 
CCCC[C@@H](NC(=O)[C@@H](N)CCCN)B(O)O | 1200 nM | 4.7 nM | No inhibition |  |  |  |  | 
CCCC[C@@H](NC(=O)[C@@H](N)CC)B(O)O | 32000 nM | 49 nM | No inhibition |  |  |  |  | 
NCC[C@H](N)C(=O)N1CCC[C@@H]1B(O)O | 15 nM | 0.72 nM |  |  |  |  |  | 
CCCC[C@@H](NC(=O)[C@@H]1CCCN1)B(O)O |  | 890 nM | No inhibition | Not Active |  | No inhibition |  | 35%
